Most compounds without a hit are left out; they make up all but 1.8% or so of the library.
NPY-Y2 PAM-ag: potentiates or activates human NPY-Y2 receptor; activation, % at 3.6 µM; AID 1359; P49146; 220,000 compounds, 0.45% hits; cells expressing NPY-Y2, potentiator/agonist read-out; in the data active = activation above about 27%;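 note: cells stimulated with NPY near EC25 plus isoproterenol at EC100; 0% = vehicle plus submaximal agonist and 100% = vehicle plus saturating agonist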
Target sequence (P49146 whole entry, looked up): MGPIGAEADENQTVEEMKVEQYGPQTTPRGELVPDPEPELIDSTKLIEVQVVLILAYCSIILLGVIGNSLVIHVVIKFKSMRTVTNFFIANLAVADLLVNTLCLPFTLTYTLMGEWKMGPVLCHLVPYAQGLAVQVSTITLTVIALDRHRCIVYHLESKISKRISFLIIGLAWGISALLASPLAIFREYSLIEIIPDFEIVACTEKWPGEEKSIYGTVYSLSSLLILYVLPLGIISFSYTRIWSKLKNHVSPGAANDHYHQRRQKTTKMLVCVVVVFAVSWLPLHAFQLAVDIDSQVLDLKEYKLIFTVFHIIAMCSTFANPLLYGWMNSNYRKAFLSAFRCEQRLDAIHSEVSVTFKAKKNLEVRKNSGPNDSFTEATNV
NPY-Y1 PAM-ag: potentiators or agonists of human neuropeptide Y receptor Y1; P25929; NPY-Y1 expressing cells, potentiator/agonist activation; activation, % at 3.6 µM; 220,000 compounds, 0.37% hits; AID 1304; in the data active = activation above about 33%, passing the limit was not always enough;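 note: cells stimulated with NPY at EC10 then isoproterenol at EC100; 0% = low agonist plus stimulus and 100% = saturating agonist plus stimulus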
NPY-Y2 antag: blocks the human neuropeptide Y Y2 receptor; P49146; NPY-Y2 expressing cells, antagonist mode; inhibition, % at 2.7 µM; 140,000 compounds, 0.99% hits; in the data active = inhibition above about 17%;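 note: 0% = vehicle with agonist challenge and 100% = reference antagonist with challenge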
NPY Y1 blocker: antagonists of human neuropeptide Y receptor Y1; P25929; inhibition, % at 3.6 µM; AID 1040; HEK293-CNG Y1 cells, membrane potential fluorescence; NPY at EC95, then isoproterenol; 200,000 compounds, 1% hits;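 active = inhibition above the campaign mean inhibition of all tested compounds plus 3 SD, cut at about 20% in these data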;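 note: 0% = DMSO wells given NPY plus isoproterenol and 100% = isoproterenol alone without NPY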
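Material: HEK293 Y1/CNG channel cell line | Also added: NPY (25 nM), isoproterenol (1 µM), Ro 20-1724 (25 µM) | Compound: One concentration, 3.6 µM, in 0.4% DMSO | Schedule: 3 h dye uptake, 1 h room-temperature compound, 45 min post-isoproterenol | Signal: Membrane-potential fluorescent dye readout | Read-out: % inhibition of NPY effect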
The depositor's hits bear a star.

Screening Oc1cccc(NC(=S)Nc2cccnc2)c1 returned NPY-Y2 PAM-ag 60*, NPY-Y1 PAM-ag 62*, NPY-Y2 antag 1 and NPY Y1 blocker 6.
For OC(CSc1ccc(F)cc1)CN1CCN(c2ccccc2)CC1 (centres undefined) the results were NPY-Y2 PAM-ag -1, NPY-Y1 PAM-ag -8 and NPY Y1 blocker 9.
CCC(=O)N1CCN(c2ccccc2NC(=O)COc2cc(C)ccc2C(C)C)CC1 was read as NPY-Y2 PAM-ag -11, NPY-Y1 PAM-ag -42, NPY-Y2 antag 22* and NPY Y1 blocker 31*.
For O=C1CC(=C(c2ccccc2)c2ccccc2)C(=O)N1CCCN1CCN(c2cccc(Cl)c2)CC1 the results were NPY-Y2 PAM-ag 62*, NPY-Y1 PAM-ag 75*, NPY-Y2 antag 1 and NPY Y1 blocker -1.
`COc1ccc(C(=O)Nc2cccc(C)c2)cc1S(=O)(=O)N1CCOCC1` gave NPY-Y2 PAM-ag 6, NPY-Y1 PAM-ag 0, NPY-Y2 antag 6 and NPY Y1 blocker 2.
`Cc1csc(NC(=O)CSc2nnc(Cn3c(=O)sc4ccccc43)n2-c2ccccc2)n1` gave NPY-Y2 PAM-ag 1, NPY-Y1 PAM-ag -7, NPY-Y2 antag 0 and NPY Y1 blocker -1.
CC1(C)CC(C(CCN(Cc2ccccc2)C(=O)c2ccco2)c2ccc(F)cc2)CCO1 (centres undefined) was read as NPY-Y2 PAM-ag -4, NPY-Y1 PAM-ag -18, NPY-Y2 antag 33* and NPY Y1 blocker 29*.
`COc1ccccc1Oc1ccc2c(c1)C(=O)N(c1cccc(O)c1)C2=O` gave NPY-Y2 PAM-ag 0, NPY-Y1 PAM-ag 4, NPY-Y2 antag 5 and NPY Y1 blocker 13.
For Cc1ccc(Cn2c(=N)n(CC(O)c3ccco3)c3ccccc32)cc1 (centres undefined) the results were NPY-Y2 PAM-ag -16, NPY-Y1 PAM-ag -21, NPY-Y2 antag 23* and NPY Y1 blocker 17.
Cc1cc(C)n2c(=O)c3ccc(Cl)cc3nc2c1C#N was read as NPY-Y2 PAM-ag 5, NPY-Y1 PAM-ag 7 and NPY Y1 blocker 3.
`CCN(CC)c1ccc(/C=N/NC(=O)c2cccc(S(=O)(=O)Nc3ccccc3OC)c2)c(O)c1` gave NPY-Y2 PAM-ag 35*, NPY-Y1 PAM-ag 47*, NPY-Y2 antag -1 and NPY Y1 blocker -9.
For Cc1ccc(NC(=O)c2cc(-c3ccc(C)o3)nc3ccccc23)cc1 the results were NPY-Y2 PAM-ag -132, NPY-Y1 PAM-ag -187, NPY-Y2 antag 115* and NPY Y1 blocker 118*.
For CC1CCN(c2ccc(C(=O)NCc3cccs3)cn2)CC1 the results were NPY-Y2 PAM-ag 7, NPY-Y1 PAM-ag 5, NPY-Y2 antag 2 and NPY Y1 blocker 2.
Screening CC1(C)CC(=O)C2=C(C1)OC(N)=C(C#N)C2c1cn(-c2ccccc2)nc1-c1ccc(F)cc1 (centres undefined) returned NPY-Y2 PAM-ag 65*, NPY-Y1 PAM-ag 68*, NPY-Y2 antag 3 and NPY Y1 blocker -1.
`C=CCSc1nc(-c2ccc(OC)cc2)c(C#N)c(=O)n1CC=C` gave NPY-Y2 PAM-ag -31, NPY-Y1 PAM-ag -40 and NPY Y1 blocker 19.
Screening C=CCNC(=O)/C(C#N)=C\c1cc(Cl)c(O)c(OCC)c1 returned NPY-Y2 PAM-ag -24, NPY-Y1 PAM-ag -17, NPY-Y2 antag 1 and NPY Y1 blocker 4.
Screening O=C(NC1CCCCC1)C(c1cccs1)N(Cc1cccs1)C(=O)c1cccs1 (centres undefined) returned NPY-Y2 PAM-ag -11, NPY-Y1 PAM-ag -49, NPY-Y2 antag 18* and NPY Y1 blocker 41*.
COc1ccc(Cn2nnnc2C(c2ccccc2Cl)N2CCN(C3CCCC3)CC2)cc1 (centres undefined) was read as NPY-Y2 PAM-ag -3, NPY-Y1 PAM-ag -7, NPY-Y2 antag 20* and NPY Y1 blocker 28*.
Cc1ccc(-c2nc3ncccc3o2)cc1NC(=O)c1cc2ccccc2o1 was read as NPY-Y2 PAM-ag 20, NPY-Y1 PAM-ag 10, NPY-Y2 antag 20* and NPY Y1 blocker 22*.
`Cc1ccc(C(=O)N(CC(=O)NC2CCCC2)Cc2cccs2)s1` gave NPY-Y2 PAM-ag -1, NPY-Y1 PAM-ag -4, NPY-Y2 antag 4 and NPY Y1 blocker 4.
`CC(C)Cn1c(SCC(=O)N2CCCCC2)nc2ccccc2c1=O` gave NPY-Y2 PAM-ag -12, NPY-Y1 PAM-ag -18, NPY-Y2 antag 24* and NPY Y1 blocker 22*.
`C=CCn1c(=N)n(CC(=O)c2ccc(Br)s2)c2ccccc21` gave NPY-Y2 PAM-ag -8, NPY-Y1 PAM-ag -14, NPY-Y2 antag 8 and NPY Y1 blocker 9.
Screening CC(=O)OCCNc1cc(N2CCN(C)CC2)c2noc3c2c1C(=O)c1ccccc1-3 returned NPY-Y2 PAM-ag 33*, NPY-Y1 PAM-ag 49*, NPY-Y2 antag -5 and NPY Y1 blocker -6.
Screening COC(=O)c1ccccc1NC(=O)c1ccc(COc2ccc3c(c2)CCC3)cc1 returned NPY-Y2 PAM-ag 5, NPY-Y1 PAM-ag -11, NPY-Y2 antag 9 and NPY Y1 blocker 0.
`COc1ccc(NS(=O)(=O)c2cc([N+](=O)[O-])ccc2N/N=C\c2c(C)[nH]c3ccccc23)cc1` gave NPY-Y2 PAM-ag -4, NPY-Y1 PAM-ag 13, NPY-Y2 antag 1 and NPY Y1 blocker 1.
For CC(C)[C@H](NC(=O)c1ccco1)C(=O)OCC(=O)NC12CC3CC(CC(C3)C1)C2 the results were NPY-Y2 PAM-ag 3, NPY-Y1 PAM-ag -12 and NPY Y1 blocker 7.
For CCCCCCNC(=O)c1cc(-c2ccco2)nc2ccccc12 the results were NPY-Y2 PAM-ag -123, NPY-Y1 PAM-ag -149, NPY-Y2 antag 66* and NPY Y1 blocker 57*.
`CCOC(=O)CSc1nc2ccc(N)cc2s1` gave NPY-Y2 PAM-ag 34*, NPY-Y1 PAM-ag 56*, NPY-Y2 antag 2 and NPY Y1 blocker -8.
Cc1cc(C)n(-c2ccc(F)cc2CN2CCN(C3CCCC3)C(CCO)C2)n1 (centres undefined) was read as NPY-Y2 PAM-ag -10, NPY-Y1 PAM-ag 17 and NPY Y1 blocker 20*.
`COc1ccc(CNc2nc(SCC(=O)NCc3ccco3)nc3ccccc23)cc1` gave NPY-Y2 PAM-ag -30, NPY-Y1 PAM-ag -72, NPY-Y2 antag 50* and NPY Y1 blocker 30*.
O=C(c1cc2c(s1)-c1ccccc1OC2)N1CCCC1 was read as NPY-Y2 PAM-ag 31*, NPY-Y1 PAM-ag 42*, NPY-Y2 antag 4 and NPY Y1 blocker 4.
For Cc1c(-c2ccnc3cc(C(=O)O)nn23)cnn1C the results were NPY-Y2 PAM-ag -6, NPY-Y1 PAM-ag -1 and NPY Y1 blocker -3.
C=CCN1C(=Nc2cccnc2)SCC1(O)c1ccc(C)cc1 (centres undefined) was read as NPY-Y2 PAM-ag 31, NPY-Y1 PAM-ag -5, NPY-Y2 antag 21* and NPY Y1 blocker 20.
`COc1ccccc1N1CCN(C(=O)CSc2nnc3n2C(C)(C)Cc2ccccc2-3)CC1` gave NPY-Y2 PAM-ag 75*, NPY-Y1 PAM-ag 96*, NPY-Y2 antag 1 and NPY Y1 blocker -11.
`COc1ccc(C(=O)NC2CCCCCC2)cc1S(=O)(=O)N1CCCC1` gave NPY-Y2 PAM-ag 0, NPY-Y1 PAM-ag 10 and NPY Y1 blocker 5.
